What was measured:
[1] = target: Alpha-1D adrenergic receptor (Homo sapiens) (UniProt P25100); test: Displacement of [3H] prazosin from recombinant human alpha1d receptor expressed in HEK293 cell membranes at 10 uM measured after 60 mins by scintillation counting method relative to control
In short: (§1)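 Single-concentration screen at 10 μM in an outsourced profiling panel of 68 GPCRs, ion channels and transporters. Activity read out as percent inhibition of specific radioligand binding.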

[2] = target: Alpha-2A adrenergic receptor (Homo sapiens) (UniProt P08913); test: Displacement of [3H]rauwolscine from full length human recombinant alpha2a receptor expressed in CHOK1 cells at 10 uM after 60 mins by scintillation counting method relative to control; format: cell-based
Chain of Alpha-2A adrenergic receptor (Homo sapiens) (P08913 whole entry): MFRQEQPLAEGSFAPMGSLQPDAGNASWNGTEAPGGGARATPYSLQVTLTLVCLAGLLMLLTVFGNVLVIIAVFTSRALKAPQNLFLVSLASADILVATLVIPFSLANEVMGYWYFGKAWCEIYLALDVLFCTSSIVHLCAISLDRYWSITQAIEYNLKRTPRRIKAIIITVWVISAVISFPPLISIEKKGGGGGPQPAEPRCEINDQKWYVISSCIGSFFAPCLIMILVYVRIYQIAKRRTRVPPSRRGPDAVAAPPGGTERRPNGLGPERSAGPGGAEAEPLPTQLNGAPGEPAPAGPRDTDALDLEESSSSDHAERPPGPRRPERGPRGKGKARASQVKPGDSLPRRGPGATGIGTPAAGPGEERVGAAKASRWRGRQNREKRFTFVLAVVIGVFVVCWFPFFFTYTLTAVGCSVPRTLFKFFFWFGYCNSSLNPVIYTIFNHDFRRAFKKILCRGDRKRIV
In short: (§2)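 Single-concentration screen at 10 μM within a commercial lead-profiling panel of 68 GPCRs, ion channels and transporters. Activity read as percent inhibition of specific radioligand binding to each target.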

[3] = target: B2 bradykinin receptor (Homo sapiens) (UniProt P30411); test: Displacement of [3H] bradykinin from recombinant human bradykinin B2 receptor expressed in rat Chem1 cell membranes at 10 uM measured after 60 mins by scintillation counting method relative to control; in short: as §1
Chain of B2 bradykinin receptor (Homo sapiens) (P30411 whole entry): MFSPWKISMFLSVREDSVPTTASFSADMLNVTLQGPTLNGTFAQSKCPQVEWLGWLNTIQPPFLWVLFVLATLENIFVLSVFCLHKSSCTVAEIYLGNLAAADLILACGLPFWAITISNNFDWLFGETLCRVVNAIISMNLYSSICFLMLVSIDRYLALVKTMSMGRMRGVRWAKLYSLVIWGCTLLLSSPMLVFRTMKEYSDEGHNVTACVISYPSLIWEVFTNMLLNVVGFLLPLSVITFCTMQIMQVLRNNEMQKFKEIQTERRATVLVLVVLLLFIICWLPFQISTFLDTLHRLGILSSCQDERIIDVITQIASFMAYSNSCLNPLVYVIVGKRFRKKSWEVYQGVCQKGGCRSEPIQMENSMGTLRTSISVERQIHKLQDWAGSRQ

[4] = target: Muscarinic acetylcholine receptor M1 (Homo sapiens) (UniProt P11229); test: Displacement of [3H] N-methylscopolamine from recombinant human M1 receptor expressed in CHOK1 cell membranes at 10 uM after 120 mins by scintillation counting method relative to control; in short: as §1
Chain of Muscarinic acetylcholine receptor M1 (Homo sapiens) (P11229 whole entry): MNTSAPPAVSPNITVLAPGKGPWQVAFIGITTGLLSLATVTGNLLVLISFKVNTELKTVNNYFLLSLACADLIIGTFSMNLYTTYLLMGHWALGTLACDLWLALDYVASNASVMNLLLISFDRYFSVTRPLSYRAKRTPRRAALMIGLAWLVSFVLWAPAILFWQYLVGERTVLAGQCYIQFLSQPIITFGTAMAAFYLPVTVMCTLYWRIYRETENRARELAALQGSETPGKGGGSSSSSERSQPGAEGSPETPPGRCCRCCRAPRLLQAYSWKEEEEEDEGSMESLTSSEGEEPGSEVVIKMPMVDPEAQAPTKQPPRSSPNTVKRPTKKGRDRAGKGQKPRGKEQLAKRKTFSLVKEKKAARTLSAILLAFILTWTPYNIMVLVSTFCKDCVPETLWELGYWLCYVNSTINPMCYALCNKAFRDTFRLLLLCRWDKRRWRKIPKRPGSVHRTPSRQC

[5] = target: Platelet-activating factor receptor (Homo sapiens) (UniProt P25105); test: Displacement of [3H] PAF from human platelet activating factor receptor at 10 uM after 180 mins by scintillation counting method relative to control; in short: as §1
Chain of Platelet-activating factor receptor (Homo sapiens) (P25105 whole entry): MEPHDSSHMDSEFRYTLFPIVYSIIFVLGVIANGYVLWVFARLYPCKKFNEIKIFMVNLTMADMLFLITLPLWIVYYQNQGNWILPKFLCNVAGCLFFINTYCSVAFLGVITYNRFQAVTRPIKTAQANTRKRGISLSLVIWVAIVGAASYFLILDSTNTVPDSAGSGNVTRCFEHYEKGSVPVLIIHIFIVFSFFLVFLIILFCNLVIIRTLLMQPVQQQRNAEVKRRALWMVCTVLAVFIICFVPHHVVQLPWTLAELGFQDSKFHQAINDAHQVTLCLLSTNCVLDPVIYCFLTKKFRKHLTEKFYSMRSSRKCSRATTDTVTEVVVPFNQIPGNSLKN

[6] = target: Sodium-dependent dopamine transporter (Homo sapiens) (UniProt Q01959); test: Displacement of [125I] RTI-55 from full length human recombinant DAT expressed in CHO cell membranes at 10 uM after 180 mins by scintillation counting method relative to control; in short: as §1
Chain of Sodium-dependent dopamine transporter (Homo sapiens) (Q01959 whole entry): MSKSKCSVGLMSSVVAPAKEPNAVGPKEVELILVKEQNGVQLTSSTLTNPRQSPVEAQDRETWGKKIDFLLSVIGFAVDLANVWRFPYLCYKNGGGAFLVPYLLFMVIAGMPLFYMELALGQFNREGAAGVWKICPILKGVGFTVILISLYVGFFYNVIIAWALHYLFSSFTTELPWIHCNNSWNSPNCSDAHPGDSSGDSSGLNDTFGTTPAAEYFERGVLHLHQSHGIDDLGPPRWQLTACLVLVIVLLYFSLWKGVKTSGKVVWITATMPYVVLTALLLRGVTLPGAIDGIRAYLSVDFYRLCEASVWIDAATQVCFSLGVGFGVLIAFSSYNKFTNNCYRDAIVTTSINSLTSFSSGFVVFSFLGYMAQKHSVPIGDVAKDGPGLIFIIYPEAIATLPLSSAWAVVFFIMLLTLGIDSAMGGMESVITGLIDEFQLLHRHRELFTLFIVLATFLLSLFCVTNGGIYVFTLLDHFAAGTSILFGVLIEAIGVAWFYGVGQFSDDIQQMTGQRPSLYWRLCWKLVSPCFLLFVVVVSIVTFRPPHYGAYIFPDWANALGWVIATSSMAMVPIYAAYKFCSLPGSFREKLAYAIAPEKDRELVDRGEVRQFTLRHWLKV

[7] = species on record: Rattus norvegicus; test: Displacement of [3H] GABA from GABA transporter in Wistar rat cerebral cortical membranes at 10 uM measured after 20 mins by scintillation counting method relative to control; in short: as §1
[8] = target: T1, Glutamate NMDA receptor (Rattus norvegicus) (UniProt P35439+Q00959+Q00960+Q00961+Q62645+Q8VHN2+Q9R1M7); test: Displacement of [3H] CGP-39653 from NMDA in Wistar rat cerebral cortical membranes at 10 uM measured after 20 mins by scintillation counting method relative to control; in short: as §1
[9] = target: T1, Glutamate NMDA receptor (Rattus norvegicus); test: Displacement of [3H] TCP from glutamate NMDA receptor phencyclidine binding site in Wistar rat cerebral cortical membrane at 10 uM after 45 mins by scintillation counting method relative to control; in short: as §1
[10] = species on record: Rattus norvegicus; test: Displacement of [3H]batrachotoxinin from sodium channel site 2 in Wistar rat brain membranes at 10 uM after 60 mins by scintillation counting method relative to control; format: cell membranes; conditions: Membrane; in short: as §2
[11] = species on record: Rattus norvegicus; test: Displacement of [125I] triiodothyronine from thyroid hormone receptor in Sprague-Dawley rat liver membranes at 10 uM after 18 hrs by scintillation counting method relative to control; format: cell membranes; conditions: Membrane; in short: as §1
[12] = species on record: Rattus norvegicus; test: Displacement of [3H] Idazoxan from imidazoline I2 receptor in Wistar rat brain membranes at 10 uM after 30 mins by scintillation counting method relative to control; format: cell membranes; conditions: Membrane; in short: as §1
[13] = species on record: Rattus norvegicus; test: Displacement of [3H] Rolipram from PDE4 receptor rolipram binding site in Wistar rat brain membranes at 10 uM after 60 mins by scintillation counting method relative to control; format: cell membranes; conditions: Membrane; in short: as §1

Measured: inhibition

Chain of Alpha-1D adrenergic receptor (Homo sapiens) (P25100 whole entry): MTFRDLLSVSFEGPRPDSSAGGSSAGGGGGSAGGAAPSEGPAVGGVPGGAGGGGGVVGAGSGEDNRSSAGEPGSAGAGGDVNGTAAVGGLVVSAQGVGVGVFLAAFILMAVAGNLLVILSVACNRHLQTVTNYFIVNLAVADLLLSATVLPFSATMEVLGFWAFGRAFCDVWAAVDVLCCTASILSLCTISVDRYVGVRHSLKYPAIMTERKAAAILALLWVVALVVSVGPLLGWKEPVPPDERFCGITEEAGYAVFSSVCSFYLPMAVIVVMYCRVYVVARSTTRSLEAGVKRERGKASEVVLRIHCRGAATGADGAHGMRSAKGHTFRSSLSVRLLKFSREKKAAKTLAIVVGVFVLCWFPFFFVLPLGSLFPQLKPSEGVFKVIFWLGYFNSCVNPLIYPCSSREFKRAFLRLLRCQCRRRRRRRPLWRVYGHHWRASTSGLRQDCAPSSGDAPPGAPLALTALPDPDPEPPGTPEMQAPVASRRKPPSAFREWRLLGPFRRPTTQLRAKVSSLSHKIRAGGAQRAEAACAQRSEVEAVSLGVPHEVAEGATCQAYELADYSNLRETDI

COc1ccc(-c2c(C)nn3c(C(F)(F)F)cc(C)nc23)c(F)c1F
< 50%: all assays above
